Measurements taken from ChEMBL document CHEMBL4699593, “Identification of 2,4-Disubstituted Imidazopyridines as Hemozoin Formation Inhibitors with Fast-Killing Kinetics and In Vivo Efficacy in the Plasmodium falciparum NSG Mouse Model” (J Med Chem, 2020).
Values after ≈ are worked out from the molar mass of the structure shown.

Legend:
[1] = Oral bioavailability in Balb/C mouse at 20 mg/kg by LC-MS/MS analysis; format: ADME, organism-based; settings: in vivo
Outline: (§1)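 Healthy Balb/c mice were given the compound i.v. or orally. Parameters come from non-compartmental analysis: AUC from 0 h to t_last, blood clearance, volume at steady state, terminal half-life, Tmax. Oral bioavailability F is derived from the i.v. and p.o. data.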

[2] = AUC (0 to t) in Balb/C mouse at 20 mg/kg, po by LC-MS/MS analysis; format: ADME, organism-based; parameters: dose 20 mg/kg; settings: in vivo
Outline: (§2)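 Healthy Balb/c mice dosed i.v. or orally. Parameters come from non-compartmental analysis of compound concentration over time. […] Clearance is blood clearance (CL_b).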

[3] = Cmax in Balb/C mouse at 2 mg/kg, iv by LC-MS/MS analysis; format: ADME, organism-based; parameters: route intravenous, dose 2 mg/kg; settings: in vivo; outline: as §2
[4] = Clearance in Balb/C mouse blood at 2 mg/kg, iv by LC-MS/MS analysis; format: ADME, organism-based; settings: whole blood; outline: as §2
[5] = Intrinsic clearance in Balb/c mouse at 20 mg/kg, po by LC-MS/MS analysis; format: ADME, organism-based; settings: in vivo
[6] = AUC (0 to t) in Balb/C mouse at 2 mg/kg, iv by LC-MS/MS analysis; format: ADME, organism-based; parameters: dose 2 mg/kg; settings: in vivo; outline: as §2
Plasmodium falciparum [7] = experiment: Antiplasmodial activity against multidrug-sensitive asexual blood stage Plasmodium falciparum NF54 strain assessed as reduction in parasite growth after 72 hrs by NBT reagent based LDH assay; format: functional, organism-based; settings: NF54, 72 h
[8] = Volume of distribution at steady state in Balb/C mouse at 2 mg/kg, iv by LC-MS/MS analysis; format: ADME, organism-based; settings: in vivo, read-out: Vdss; outline: as §1
[9] = Ratio of unbound average drug concentration in Balb/c mouse at 20 mg/kg, po measured at 24 hrs to IC50 for antiplasmodial activity against multidrug-sensitive Plasmodium falciparum NF54 asexual blood stage assessed as reduction in parasite growth after 72 hrs by LDH assay; format: organism-based; settings: in vivo
[10] = Cmax in Balb/C mouse at 20 mg/kg, po by LC-MS/MS analysis; format: ADME, organism-based; parameters: route oral, dose 20 mg/kg; settings: in vivo; outline: as §2
Plasmodium falciparum [11] = experiment: Antiplasmodial activity against multidrug-resistant asexual blood stage Plasmodium falciparum K1 strain assessed as reduction in parasite growth after 72 hrs by NBT reagent based LDH assay; format: functional, organism-based; settings: K1, 72 h
Outline: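 Asexual blood-stage K1 (multidrug-resistant) parasites were read out by the parasite lactate dehydrogenase (pLDH) assay. […] Most individual values varied less than 2× (maximum 3×).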

[12] = Terminal half life in Balb/C mouse at 2 mg/kg, iv by LC-MS/MS analysis; format: ADME, organism-based; settings: in vivo, read-out: beta t1/2 (converted); outline: as §1
[13] = Aqueous solubility of compound in phosphate buffer saline at pH 6.5 incubated for 20 hrs under shaking condition by shake-flask method based HPLC-DAD analysis; format: physicochemical; settings: phosphate buffered saline
Outline: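 Equilibrium aqueous solubility was measured at pH 6.5 using a miniaturized shake-flask method.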

[14] = Terminal half life in Balb/C mouse at 20 mg/kg, po by LC-MS/MS analysis; format: ADME, organism-based; settings: in vivo, read-out: beta t1/2 (converted); outline: as §1
[15] = Selectivity index, ratio of CC50 for cytotoxicity against CHO cells assessed as reduction in cell viability to IC50 for antiplasmodial activity against multidrug-sensitive Plasmodium falciparum NF54 assessed as reduction in parasite growth; format: toxicity, cell-based; settings: hamster, read-out: Ratio CC50/IC50
CHO = experiment: Cytotoxicity against CHO cells assessed as reduction in cell viability by MTT assay; format: cell-based, Cricetulus griseus; settings: chinese hamster
Outline: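 Cytotoxicity was measured in Chinese hamster ovary (CHO) cells and reported as CC50. The selectivity index is CC50 divided by NF54 IC50.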

[16] = Tmax in Balb/C mouse at 20 mg/kg, po by LC-MS/MS analysis; format: ADME, organism-based; settings: in vivo; outline: as §1
Plasmodium falciparum [17] = experiment: Antiplasmodial activity against late stage (IV/V) Plasmodium falciparum NF54 gametocytes at 5 uM incubated for 48 hrs under hypoxia condition by luciferase reporter gene assay relative to control; format: functional
Plasmodium falciparum [18] = experiment: Antiplasmodial activity against early stage (I to III) Plasmodium falciparum NF54 gametocytes incubated for 48 hrs under hypoxia condition by luciferase reporter gene assay; format: functional, organism-based; settings: NF54, 48 h
Plasmodium berghei = experiment: Antiplasmodial activity against luciferase-expressing Plasmodium berghei sporozoites liver stage infected in human HepG2 cells expressing GFP-CD81 fusion protein incubated for 48 hrs by luciferase reporter gene based bioluminescence assay; format: functional, organism-based; settings: HepG2, 48 h
Outline: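 Liver-stage activity was measured in vitro with rodent P. berghei sporozoites. Values are the mean of 3 technical replicates from the luciferase assay; individual values varied less than 2×.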

[19] = target: Voltage-gated inwardly rectifying potassium channel KCNH2 (Homo sapiens, UniProt Q12809); experiment: Inhibition of human ERG by patch clamp method
Voltage-gated inwardly rectifying potassium channel KCNH2, sequence (Q12809 whole entry): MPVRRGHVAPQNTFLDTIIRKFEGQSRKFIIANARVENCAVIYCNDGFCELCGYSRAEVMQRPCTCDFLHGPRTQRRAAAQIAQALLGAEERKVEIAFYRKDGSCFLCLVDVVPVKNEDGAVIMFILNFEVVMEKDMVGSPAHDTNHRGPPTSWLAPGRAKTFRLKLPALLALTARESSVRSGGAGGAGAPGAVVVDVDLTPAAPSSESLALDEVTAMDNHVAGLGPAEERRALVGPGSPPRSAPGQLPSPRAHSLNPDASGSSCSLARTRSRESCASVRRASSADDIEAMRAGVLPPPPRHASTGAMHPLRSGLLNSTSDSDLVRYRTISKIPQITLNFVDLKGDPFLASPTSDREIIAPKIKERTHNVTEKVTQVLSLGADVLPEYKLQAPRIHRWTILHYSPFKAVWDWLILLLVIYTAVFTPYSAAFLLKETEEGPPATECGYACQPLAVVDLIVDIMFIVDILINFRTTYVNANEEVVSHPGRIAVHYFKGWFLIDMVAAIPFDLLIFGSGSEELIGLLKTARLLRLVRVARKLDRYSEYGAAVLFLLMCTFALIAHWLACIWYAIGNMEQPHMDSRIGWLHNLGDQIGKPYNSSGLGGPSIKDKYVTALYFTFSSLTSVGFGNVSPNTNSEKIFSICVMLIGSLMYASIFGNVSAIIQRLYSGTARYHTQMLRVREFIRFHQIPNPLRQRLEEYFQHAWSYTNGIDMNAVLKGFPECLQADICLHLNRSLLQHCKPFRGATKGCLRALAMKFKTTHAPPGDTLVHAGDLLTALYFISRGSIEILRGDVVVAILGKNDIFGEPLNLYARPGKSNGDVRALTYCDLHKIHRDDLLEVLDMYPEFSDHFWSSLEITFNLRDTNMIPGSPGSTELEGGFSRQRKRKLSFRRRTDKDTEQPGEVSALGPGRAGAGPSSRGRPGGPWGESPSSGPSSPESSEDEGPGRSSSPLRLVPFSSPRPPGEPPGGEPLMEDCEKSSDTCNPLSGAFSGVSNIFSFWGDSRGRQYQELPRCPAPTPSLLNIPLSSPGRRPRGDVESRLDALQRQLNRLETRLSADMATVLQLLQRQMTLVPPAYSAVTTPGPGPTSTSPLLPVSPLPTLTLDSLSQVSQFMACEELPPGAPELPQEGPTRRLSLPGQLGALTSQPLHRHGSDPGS

Hemozoin = experiment: Inhibition of beta-hematin formation assessed as reduction in hemozoin formation incubated for 5 hrs by NP40 detergent-mediated assay
Outline: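 Synthetic hemozoin (β-hematin) formation is driven by the detergent Nonidet P-40. Pyridine is then added to detect unreacted hematin. IC50 is derived from this read-out.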

[20] = Cmax in Balb/C mouse at 10 mg/kg, po by LC-MS/MS analysis; format: ADME, organism-based; parameters: route oral, dose 10 mg/kg; settings: in vivo; outline: as §2
[21] = Oral bioavailability in Balb/C mouse at 10 mg/kg by LC-MS/MS analysis; format: ADME, organism-based; settings: in vivo; outline: as §1
[22] = Ratio of unbound average drug concentration in Balb/c mouse at 10 mg/kg, po measured at 24 hrs to IC50 for antiplasmodial activity against multidrug-sensitive Plasmodium falciparum NF54 asexual blood stage assessed as reduction in parasite growth after 72 hrs by LDH assay; format: organism-based; settings: in vivo
[23] = AUC (0 to t) in Balb/C mouse at 10 mg/kg, po by LC-MS/MS analysis; format: ADME, organism-based; parameters: dose 10 mg/kg; settings: in vivo; outline: as §2
[24] = Tmax in Balb/C mouse at 10 mg/kg, po by LC-MS/MS analysis; format: ADME, organism-based; settings: in vivo; outline: as §1
[25] = Terminal half life in Balb/C mouse at 10 mg/kg, po by LC-MS/MS analysis; format: ADME, organism-based; settings: in vivo, read-out: beta t1/2 (converted); outline: as §1
[26] = Dissociation constant, pKa of compound; format: physicochemical
[27] = Apparent intrinsic clearance in mouse liver microsomes at 0.1 uM in presence of NADPH by LC-MS/MS analysis; format: ADME, Microsome
Outline: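 Compound was incubated with mouse liver microsomes for 30 min. Apparent intrinsic clearance (CL_int,app) is reported in μL/min/mg.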

[28] = AUC (0 to t) in Balb/C mouse at 5 mg/kg, po by LC-MS/MS analysis; format: ADME, organism-based; parameters: dose 5 mg/kg; settings: in vivo; outline: as §2
[29] = Oral bioavailability in Balb/C mouse at 5 mg/kg by LC-MS/MS analysis; format: ADME, organism-based; settings: in vivo; outline: as §1
[30] = Terminal half life in Balb/C mouse at 5 mg/kg, po by LC-MS/MS analysis; format: ADME, organism-based; settings: in vivo, read-out: beta t1/2 (converted); outline: as §1
[31] = Ratio of unbound average drug concentration in Balb/c mouse at 5 mg/kg, po measured at 24 hrs to IC50 for antiplasmodial activity against multidrug-sensitive Plasmodium falciparum NF54 asexual blood stage assessed as reduction in parasite growth after 72 hrs by LDH assay; format: organism-based; settings: in vivo
[32] = Tmax in Balb/C mouse at 5 mg/kg, po by LC-MS/MS analysis; format: ADME, organism-based; settings: in vivo; outline: as §1
[33] = Cmax in Balb/C mouse at 5 mg/kg, po by LC-MS/MS analysis; format: ADME, organism-based; parameters: route oral, dose 5 mg/kg; settings: in vivo; outline: as §2
[34] = Selectivity ratio of IC50 for antiplasmodial activity against luciferase-expressing Plasmodium berghei sporozoites liver stage infected in human HepG2 cells expressing GFP-CD81 fusion protein to IC50 for antiplasmodial activity against multidrug-sensitive Plasmodium falciparum NF54; format: functional

Structure (SMILES) | Cmax [3] | clearance [4] | AUCt [6] | IC50 (Plasmodium falciparum [7]) | Vd [8] | IC50 (Plasmodium falciparum [11]) | half-life [12] | solubility thermodynamic at 20 h [13] | selectivity ratio [15] | CC50 (CHO) | further results
CN1CCC(N2CCN(c3nccc4[nH]c(-c5ccc(F)c(F)c5)nc34)CC2)CC1 | 1700 nM | 11.4 mL/min/kg | 6.77 µM·h | 71 nM | 4.3 L/kg | 260 nM | 8.2 h | 200 µM (≈ 82.5 µg/mL) | 460 | 33000 nM | bioavailability [1]: 11%; AUCt [2]: 6.63 µM·h; CL [5]: 54 mL/min/kg; Ratio [9]: 0.9; Cmax [10]: 1100 nM; half-life [14]: 10.8 h; Tmax [16]: 2.3 h
Fc1ccc(-c2nc3c(N4CCCN(CC5CC5)CC4)nccc3[nH]2)cc1F | – | – | – | 20 nM | – | 77 nM | – | 200 µM (≈ 76.7 µg/mL) | 850 | – | inhibition at 5 µM (Plasmodium falciparum [17]): 48%; IC50 (Plasmodium falciparum [18]): 5300 nM; IC50 (Plasmodium berghei): 17000 nM
Cc1cc2[nH]c(-c3cc(F)cc(F)c3)nc2c(N2CCC(CN3CCN(C)CC3)CC2)n1 | – | – | – | 12 nM | – | 21 nM | – | 200 µM (≈ 88.1 µg/mL) | 160 | 1900 nM | IC50 [19]: > 30000 nM; IC50 (Hemozoin): 15000 nM
CN1CCN(CC2CCN(c3cncc4[nH]c(-c5cc(F)cc(F)c5)nc34)CC2)CC1 | 100 nM | 71.8 mL/min/kg | 0.967 µM·h | 130 nM | 51 L/kg | 330 nM | 6.9 h | 125 µM (≈ 53.3 µg/mL) | – | 46000 nM | Cmax [20]: 400 nM; bioavailability [21]: 73%; Ratio [22]: 0.3; AUCt [23]: 3.57 µM·h; Tmax [24]: 3.5 h; half-life [25]: 4.9 h
Fc1cc(F)cc(-c2nc3c(N4CCC(N5CCOCC5)CC4)nccc3[nH]2)c1 | – | – | – | – | – | – | – | – | – | – | pKa [26]: 7.4
CN1CCC(N2CCCN(c3nccc4[nH]c(-c5ccc(F)c(F)c5)nc34)CC2)CC1 | – | – | – | 35 nM | – | 220 nM | – | 200 µM (≈ 85.3 µg/mL) | 490 | 17000 nM | CLH [27]: > 200 µL/min/mg
CN1CCN(c2nccc3nc(-c4ccc(F)c(F)c4)[nH]c23)CC1 | 1000 nM | 27.3 mL/min/kg | 3.58 µM·h | 240 nM | 9 L/kg | 500 nM | 5.9 h | 130 µM (≈ 42.8 µg/mL) | – | – | AUCt [28]: 3.25 µM·h; bioavailability [29]: 36%; half-life [30]: 5.4 h; Ratio [31]: 0.1; Tmax [32]: 0.7 h; Cmax [33]: 1100 nM
Fc1ccc(-c2nc3c(N4CCC(CN5CCOCC5)CC4)nccc3[nH]2)cc1F | 300 nM | 19.6 mL/min/kg | 4.17 µM·h | 51 nM | 20 L/kg | 120 nM | 25.8 h | 85 µM (≈ 35.1 µg/mL) | 690 | 35000 nM | bioavailability [1]: 83%; AUCt [2]: 34.6 µM·h; inhibition at 5 µM (Plasmodium falciparum [17]): 0%; Ratio [9]: 4.6; IC50 [19]: ≤ 3000 nM; Cmax [10]: 3700 nM; IC50 (Plasmodium falciparum [18]): 1300 nM; half-life [14]: 13.5 h; IC50 (Plasmodium berghei): 290 nM; Ratio IC50 [34]: <=6; Tmax [16]: 0.7 h
